Results on three compounds are retold here after ChEMBL document CHEMBL1157306, “Capisterones A and B, which enhance fluconazole activity in Saccharomyces cerevisiae, from the marine green alga Penicillus capitatus” (J Nat Prod, 2006).

The source made the active and inactive calls. The rule behind the calls is not given here. A value given as a limit tells only on which side of the number the result lay.

Data set [1] has as its system Saccharomyces cerevisiae. Kind of data set: Potentiation of fluconazole-induced antifungal activity against null pump Saccharomyces cerevisiae DSY 390 assessed as fractional inhibitory concentration at 12.8 uM. The class given is functional. The procedure, abridged: (§1)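 Fluconazole dose-response curves were run alone and with a fixed concentration of second agent (22.5, 6.0 or 12.8 μM). Strains were S. cerevisiae null pump DSY 390 and DSY 415 overexpressing C. albicans CDR1 or MDR1. Growth inhibition was the read-out, and the fractional inhibitory concentration was derived from it.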

Data set [2] has as its system Saccharomyces cerevisiae. Kind of data set: Potentiation of fluconazole-induced antifungal activity against Saccharomyces cerevisiae DSY 415 overexpressing Candida albicans CDR1 assessed as fractional inhibitory concentration at 12.8 uM. The class given is functional. The procedure, abridged:
as §1

Data set [3] relates to Saccharomyces cerevisiae. Kind of data set: Potentiation of fluconazole-induced antifungal activity against Saccharomyces cerevisiae DSY 415 overexpressing Candida albicans MDR1 assessed as fractional inhibitory concentration at 12.8 uM. It counts as functional. In short, it runs like this:
as §1

Another data set deals with Candida albicans. Kind of data set: Antifungal activity against Candida albicans. The class given is functional, organism-based.
The test system of the next data set is Nakaseomyces glabratus. Kind of data set: Antifungal activity against Candida glabrata. It counts as functional, organism-based.
A further data set deals with Pichia kudriavzevii. Kind of data set: Antifungal activity against Candida krusei. It counts as functional, organism-based.
The test system of another data set is Cryptococcus neoformans. Kind of data set: Antifungal activity against Cryptococcus neoformans. It counts as functional, organism-based.
Another data set has as its system Aspergillus fumigatus. Kind of data set: Antifungal activity against Aspergillus fumigatus. It counts as functional, organism-based.
A further data set relates to KB. Kind of data set: Cytotoxicity against human KB cells. It counts as functional, cell-based. In short, it runs like this: (§2)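 Human cancer cell lines (KB, SK-MEL, BT-549, SK-OV-3) tested alongside non-cancerous Vero cells, with test agent concentrations up to 35 μM.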
The subject of a further data set is SK-MEL. Kind of data set: Cytotoxicity against human SK-MEL cells. The class given is functional, cell-based. In short, it runs like this:
as §2

The next data set concerns BT-549. Kind of data set: Cytotoxicity against human BT549 cells. It counts as functional, cell-based. In short, it runs like this:
as §2

Another data set concerns SK-OV-3. Kind of data set: Cytotoxicity against human SKOV3 cells. The class given is functional, cell-based. In short, it runs like this:
as §2

The subject of another data set is Vero. Kind of data set: Cytotoxicity against african green monkey Vero cells up to 35 uM. It counts as cell-based. The following applies: chlorocebus sabaeus.
Data set [4] has as its system Saccharomyces cerevisiae. Kind of data set: Antifungal activity against Saccharomyces cerevisiae DSY 415 overexpressing Candida albicans MDR1 at 67.4 uM. It counts as functional, organism-based.
Data set [5] has as its system Saccharomyces cerevisiae. Kind of data set: Antifungal activity against null pump Saccharomyces cerevisiae DSY 390 at 67.4 uM. The class given is functional, organism-based.
Data set [6] has as its system Saccharomyces cerevisiae. Kind of data set: Antifungal activity against Saccharomyces cerevisiae DSY 415 overexpressing Candida albicans MDR1 at 12.8 uM. The class given is functional, organism-based.
Data set [7] relates to Saccharomyces cerevisiae. Kind of data set: Antifungal activity against null pump Saccharomyces cerevisiae DSY 390 at 12.8 uM. It counts as functional, organism-based.
Data set [8] has as its system Saccharomyces cerevisiae. Kind of data set: Antifungal activity against Saccharomyces cerevisiae DSY 415 overexpressing Candida albicans CDR1. It counts as functional, organism-based. The procedure, abridged: (§3)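 Growth inhibition of S. cerevisiae strains with efflux pumps overexpressed (CDR1 or MDR1, DSY 415) or no pump (DSY 390) was measured across a dose range of test agent alone. IC50 was read from the dose-response curves.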

For data set [9], the system named is Saccharomyces cerevisiae. Kind of data set: Antifungal activity against Saccharomyces cerevisiae DSY 415 overexpressing Candida albicans MDR1. It counts as functional, organism-based. The procedure, abridged:
as §3

In data set [10] the test system is Saccharomyces cerevisiae. Kind of data set: Antifungal activity against null pump Saccharomyces cerevisiae DSY 390. It counts as functional, organism-based. The procedure, abridged: as §3
Data set [11] concerns Saccharomyces cerevisiae. Kind of data set: Antifungal activity against Saccharomyces cerevisiae DSY 415 overexpressing Candida albicans CDR1 at 67.4 uM. The class given is functional, organism-based.
Data set [12] relates to Saccharomyces cerevisiae. Kind of data set: Antifungal activity against Saccharomyces cerevisiae DSY 415 overexpressing Candida albicans CDR1 at 12.8 uM. The class given is functional, organism-based.
In data set [13] the test system is Saccharomyces cerevisiae. Kind of data set: Potentiation of fluconazole-induced antifungal activity against Saccharomyces cerevisiae DSY 415 overexpressing Candida albicans CDR1 assessed as fractional inhibitory concentration at 22.5 uM. The class given is functional. The procedure, abridged: as §1
The subject of data set [14] is Saccharomyces cerevisiae. Kind of data set: Potentiation of fluconazole-induced antifungal activity against Saccharomyces cerevisiae DSY 415 overexpressing Candida albicans MDR1 assessed as fractional inhibitory concentration at 22.5 uM. It counts as functional. The procedure, abridged:
as §1

Data set [15] relates to Saccharomyces cerevisiae. Kind of data set: Potentiation of fluconazole-induced antifungal activity against null pump Saccharomyces cerevisiae DSY 390 assessed as fractional inhibitory concentration at 22.5 uM. It counts as functional. The procedure, abridged: (§4)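 Pump-null S. cerevisiae DSY 390 was run in parallel with strains overexpressing C. albicans CDR1 or MDR1 efflux pumps. Growth-inhibition dose-response curves were recorded for fluconazole alone and for fluconazole with a fixed modulator concentration (22.5 or 6.0 μM). The interaction was expressed as a fractional inhibitory concentration (FIC) index.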

In data set [16] the test system is Saccharomyces cerevisiae. Kind of data set: Potentiation of fluconazole-induced antifungal activity against Saccharomyces cerevisiae DSY 415 overexpressing Candida albicans CDR1 assessed as fractional inhibitory concentration at 6.03 uM. The class given is functional. The procedure, abridged: as §1
Data set [17] deals with Saccharomyces cerevisiae. Kind of data set: Potentiation of fluconazole-induced antifungal activity against Saccharomyces cerevisiae DSY 415 overexpressing Candida albicans MDR1 assessed as fractional inhibitory concentration at 6.03 uM. The class given is functional. In short, it runs like this:
as §1

Data set [18] relates to Saccharomyces cerevisiae. Kind of data set: Potentiation of fluconazole-induced antifungal activity against null pump Saccharomyces cerevisiae DSY 390 assessed as fractional inhibitory concentration at 6.03 uM. It counts as functional. The procedure, abridged:
as §4

On to `CC(C)[C@@H]1OC(=O)[C@@H](Cc2ccccc2)N(C)C(=O)[C@H](C(C)C)OC(=O)[C@@H](Cc2ccccc2)N(C)C(=O)[C@H](C(C)C)OC(=O)[C@@H](Cc2ccccc2)N(C)C1=O` [BEAUVERICIN], for which the FIC50 with Saccharomyces cerevisiae [1] is reported as 2.67; in the data set with Saccharomyces cerevisiae [2], 0.05; in the data set on Saccharomyces cerevisiae [3] it was 2.
As for `CC(=O)OC[C@@]1(COS(=O)(=O)O)C(=O)CC[C@]23C[C@]24CC[C@]2(C)[C@@H]([C@H](C)CC(=O)CC(C)C)CC[C@@]2(C)[C@@H]4CC[C@@H]13` [CAPISTERONE A], the outcome with Candida albicans, with Nakaseomyces glabratus, in the data set with Pichia kudriavzevii, in the data set with Cryptococcus neoformans, in the data set with Aspergillus fumigatus and in the data set with KB was inactive. Moreover, the result in the data set with SK-MEL, in the data set on BT-549, in the data set on SK-OV-3, in the data set on Saccharomyces cerevisiae [4], in the data set with Saccharomyces cerevisiae [5] and in the data set on Saccharomyces cerevisiae [6] was inactive. Further, the result in the data set with Saccharomyces cerevisiae [7], with Saccharomyces cerevisiae [11] and with Saccharomyces cerevisiae [12] was inactive. The Activity entry in the data set on Vero is given as “Not Active”. For the same compound, the IC50 in the data set on Saccharomyces cerevisiae [8], with Saccharomyces cerevisiae [9] and in the data set with Saccharomyces cerevisiae [10] was over 67 µM throughout. Further, the FIC50 in the data set with Saccharomyces cerevisiae [13] worked out at 0.33; in the data set on Saccharomyces cerevisiae [14], 0.08; in the data set on Saccharomyces cerevisiae [15], 0.55.
`CC(C)CC(=O)C[C@@H](C)[C@H]1CC[C@@]2(C)[C@@H]3CC[C@H]4[C@](CO)(COS(=O)(=O)O)C(=O)CC[C@@]45C[C@@]35CC[C@]12C` [CAPISTERONE B]: the outcome in the data set on Candida albicans, in the data set on Nakaseomyces glabratus, in the data set on Pichia kudriavzevii, in the data set on Cryptococcus neoformans, with Aspergillus fumigatus and in the data set with KB was inactive. For the same compound, the outcome in the data set on SK-MEL, in the data set on BT-549 and with SK-OV-3 was inactive. Besides, in the data set with Vero, the Activity entry is reported as “Not Active”. Besides, the IC50 with Saccharomyces cerevisiae [8], in the data set with Saccharomyces cerevisiae [9] and in the data set with Saccharomyces cerevisiae [10] was 7 µM in each case. Further, the FIC50 in the data set with Saccharomyces cerevisiae [16] worked out at 0.33; in the data set with Saccharomyces cerevisiae [17] it was 0.15; in the data set with Saccharomyces cerevisiae [18], 0.5.

The term IC50 denotes the point on the concentration scale where inhibition reaches its midpoint.
